{"source": "paper PMC6430656", "about": "(Cell chemical biology, 2018)", "key": {"HsTAK1": {"test_system": "HsTAK1", "conditions": "ref Totzke et al., 2017, cited from earlier work"}, "[1]": {"test_system": "P. berghei parasite load in HuH7 cells", "assay": "P. berghei liver stage parasite load in HuH7 cells", "assay_type": "cell-based, Plasmodium berghei", "summary_of_the_method": "(§1)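 Hepatoma cells were seeded with test compound (0–100 μM) before infection with 3,000 P. berghei ANKA sporozoites: 15,000 cells/well for HepG2 and 8,000 for HuH7. For HepG2, compound was also added at 0 or 4 hpi. Parasite load was read by luciferase luminescence at 45 h and normalised to 1% DMSO. EC50 came from a variable-slope four-parameter fit, mean ± SEM of n ≥4.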"}, "[2]": {"test_system": "K63-linked ubiquitin in P. falciparum", "assay_type": "cell-based, Plasmodium falciparum", "conditions": "for K63-linked protein ubiquitination (band intensities relative to DMSO): 30 μM, 24 hrs, ring stage P. falciparum 3D7", "summary_of_the_method": "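P. falciparum 3D7 was cultured in RPMI/AlbuMAX II at pH 7.2, 37 °C, under 3% O2, and sorbitol-synchronised. Ring stages (10 h post-reinvasion; 10% parasitemia, 1% haematocrit) were treated 24 h with test compound (30 μM, or 0.001–100 μM) or ≤0.1% DMSO. Cells were saponin-lysed and sonicated, then blotted with anti-K63-linkage ubiquitin, with anti-K48 ubiquitin as control and actin as loading control. Total band intensity was quantified across 2–3 independent experiments.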"}, "PfPK9": {"target": "PfPK9 (Plasmodium falciparum, UniProt Q8IEG4)", "assay": "ATP-competitive binding assay, GFP-PfPK9 on ATP-sepharose resin", "conditions": "for relative PfPK9 binding compared to negative DMSO control: takinib analog screen at 250 and 500 μM"}, "PfCDPK1": {"target": "PfCDPK1 (Plasmodium falciparum, UniProt P62344)", "sequence (P62344 whole entry)": "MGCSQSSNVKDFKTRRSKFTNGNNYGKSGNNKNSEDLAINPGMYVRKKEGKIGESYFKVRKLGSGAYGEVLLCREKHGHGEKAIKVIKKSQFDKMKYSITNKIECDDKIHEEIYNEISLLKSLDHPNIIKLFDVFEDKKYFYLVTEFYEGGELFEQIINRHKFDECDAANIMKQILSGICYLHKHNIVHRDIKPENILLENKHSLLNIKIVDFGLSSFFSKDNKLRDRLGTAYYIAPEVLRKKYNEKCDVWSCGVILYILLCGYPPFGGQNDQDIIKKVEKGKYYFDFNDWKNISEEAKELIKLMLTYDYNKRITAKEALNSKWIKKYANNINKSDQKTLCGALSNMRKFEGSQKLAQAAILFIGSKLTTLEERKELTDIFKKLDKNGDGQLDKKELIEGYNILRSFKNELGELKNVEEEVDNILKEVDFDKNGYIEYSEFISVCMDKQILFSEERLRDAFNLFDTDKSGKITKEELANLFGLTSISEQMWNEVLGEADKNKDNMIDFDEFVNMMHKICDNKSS", "assay": "KINOMEScan affinity for PfCDPK1", "assay_type": "binding"}, "PfPK5": {"target": "PfPK5 (Plasmodium falciparum, UniProt P61075)", "sequence (P61075 whole entry)": "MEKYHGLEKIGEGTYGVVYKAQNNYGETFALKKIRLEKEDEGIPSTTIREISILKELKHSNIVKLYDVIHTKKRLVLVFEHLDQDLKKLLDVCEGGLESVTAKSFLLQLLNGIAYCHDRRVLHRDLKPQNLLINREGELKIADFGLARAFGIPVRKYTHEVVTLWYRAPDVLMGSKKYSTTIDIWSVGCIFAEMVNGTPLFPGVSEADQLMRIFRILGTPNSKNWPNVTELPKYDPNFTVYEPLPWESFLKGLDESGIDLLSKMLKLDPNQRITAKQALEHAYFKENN", "assay": "KINOMEScan affinity for PfPK5", "assay_type": "binding"}, "HuH7 cells": {"test_system": "HuH7 cells", "assay": "HuH7 hepatoma cell viability", "assay_type": "cell-based"}, "[3]": {"test_system": "P. berghei EEFs in HuH7 cells", "assay": "Immunofluorescence analysis of P. berghei EEFs in HuH7 cells", "assay_type": "cell-based, Plasmodium berghei"}, "Solubility": {"assay": "Solubility", "assay_type": "physicochemical"}, "[4]": {"test_system": "P. berghei parasite load in HepG2 cells", "assay": "P. berghei liver stage parasite load in HepG2 cells", "assay_type": "cell-based", "conditions": "Plasmodium berghei, HepG2, read-out: EC50 P. berghei parasite load, HepG2 cells", "summary_of_the_method": "as §1"}, "[5]": {"test_system": "blood stage P. falciparum parasites", "assay": "Inhibition of blood stage P. falciparum parasites", "assay_type": "cell-based, Plasmodium falciparum", "conditions": "100 μM"}, "HepG2 cells": {"test_system": "HepG2 cells", "assay": "HepG2 hepatoma cell viability", "assay_type": "cell-based", "summary_of_the_method": "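HepG2 cells (15,000/well) were seeded with test compound, then infected with 3,000 P. berghei ANKA sporozoites. Viability was measured after 45 h in the same wells as the parasite-load read-out, using a fluorescence protease-activity assay (an ATP luminescence assay is also described). Signal was normalised to 1% DMSO, and ≥50% loss of viability was the exclusion threshold.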"}, "HsIRAK4": {"test_system": "HsIRAK4", "conditions": "read-out: IC50 HsIRAK4; ref Totzke et al., 2017; cited from earlier work"}, "HsIRAK1": {"test_system": "HsIRAK1", "conditions": "read-out: IC50 HsIRAK1; ref Totzke et al., 2017; cited from earlier work"}}, "note": "Read-outs that look alike come from different tables or passages of the source.", "data": [{"smiles": "CCCn1c(NC(=O)c2cccc(C(=O)O)c2)nc2ccccc21", "note": "[HS220]", "values": [{"measurement": "HsTAK1 inhibition, fold less potent than takinib", "setting": "HsTAK1; HS220 vs takinib", "result": "160,000 fold"}, {"measurement": "effect on HsTAK1 activity", "setting": "HsTAK1", "result": "little or no effect"}, {"measurement": "EC50", "setting": "[1]; read-out: EC50 P. berghei parasite load, HuH7 cells", "result": "43 ± 3.8", "unit": "µM"}, {"measurement": "K63-linked protein ubiquitination (band intensities relative to DMSO)", "setting": "[2]", "result": "decrease"}, {"measurement": "PfPK9 binding affinity, fold less potent than takinib", "setting": "PfPK9; HS220 vs takinib", "result": 8.9, "unit": "fold"}, {"measurement": "Kd", "setting": "PfPK9; read-out: Kd(app) PfPK9 binding, converted from EC50, dose-response 0–500 μM", "result": "4.1 ± 0.8", "unit": "µM"}, {"measurement": "relative PfPK9 binding compared to negative DMSO control", "setting": "PfPK9", "result": "> 3", "unit": "fold"}, {"measurement": "Kd", "setting": "PfCDPK1; read-out: Kd PfCDPK1, tested up to 30 μM, KINOMEScan", "result": "> 30", "unit": "µM"}, {"measurement": "Kd", "setting": "PfPK5; read-out: Kd PfPK5, tested up to 30 μM, KINOMEScan", "result": "> 30", "unit": "µM"}, {"measurement": "change in HuH7 viability upon treatment", "setting": "HuH7 cells", "result": "no significant change"}, {"measurement": "decrease of cell viability", "setting": "HuH7 cells; HuH7, any concentration tested", "result": "≤ 30", "unit": "%"}, {"measurement": "number of EEFs", "setting": "[3]; 30 μM, 0–48 hpi", "result": "did not change"}, {"measurement": "EEF size", "setting": "[3]; 30 μM, 0–48 hpi, vs DMSO", "result": "significantly increased"}, {"measurement": "EEF size", "setting": "[3]; 100 μM, 0–48 hpi", "result": "not affected"}, {"measurement": "number of EEFs", "setting": "[3]; 100 μM, 0–48 hpi", "result": "decreased"}]}, {"smiles": "NC(=O)c1cccc(C(=O)Nc2nc3ccccc3s2)c1", "note": "[HS230]", "values": [{"measurement": "effect on HsTAK1 activity", "setting": "HsTAK1", "result": "little or no effect"}, {"measurement": "relative PfPK9 binding compared to negative DMSO control", "setting": "PfPK9", "result": "> 3", "unit": "fold"}, {"measurement": "solubility", "setting": "Solubility", "result": "poor"}]}, {"smiles": "CCCn1/c(=N/C(=O)c2cccc(C(N)=O)c2)[nH]c2ccccc21", "note": "[takinib]", "values": [{"measurement": "EC50", "setting": "[4]", "result": "6.7 ± 1.3", "unit": "µM"}, {"measurement": "inhibition of blood stage P. falciparum parasites", "setting": "[5]", "result": "inhibits"}, {"measurement": "IC50", "setting": "HsTAK1; read-out: IC50 HsTAK1", "result": 0.0095, "unit": "µM"}, {"measurement": "EC50", "setting": "[1]; Plasmodium berghei, Huh-7, read-out: EC50 P. berghei parasite load", "result": "7.3 ± 0.99", "unit": "µM"}, {"measurement": "K63-linked protein ubiquitination (band intensities relative to DMSO)", "setting": "[2]", "result": "decreased"}, {"measurement": "K63-linked ubiquitin signal (total intensity of all bands)", "setting": "[2]; 30 and 100 μM", "result": "significantly decreased"}, {"measurement": "K48-linked ubiquitin signal (control)", "setting": "[2]; dose-response 0.001–100 μM", "result": "no change"}, {"measurement": "Kd", "setting": "PfPK9", "result": "0.46 ± 0.1", "unit": "µM"}, {"measurement": "decrease of HepG2 viability", "setting": "HepG2 cells; 30 μM, relative to DMSO", "result": "≤ 50", "unit": "%"}, {"measurement": "decrease of cell viability", "setting": "HepG2 cells; HepG2, tested up to 200 μM", "result": "≤ 40", "unit": "%"}, {"measurement": "Kd", "setting": "PfCDPK1", "result": "> 30", "unit": "µM"}, {"measurement": "Kd", "setting": "PfPK5", "result": "> 30", "unit": "µM"}, {"measurement": "IC50", "setting": "HsIRAK4", "result": 0.12, "unit": "µM"}, {"measurement": "IC50", "setting": "HsIRAK1", "result": 0.39, "unit": "µM"}, {"measurement": "decrease of cell viability", "setting": "HuH7 cells; HuH7, tested up to 200 μM", "result": "≤ 40", "unit": "%"}, {"measurement": "EEF size", "setting": "[3]; 10 μM, 0–24, 24–48 and 0–48 hpi, vs DMSO", "result": "significantly increased"}, {"measurement": "number of EEFs (infected cells)", "setting": "[3]; 10 μM, all time periods", "result": "not affected"}, {"measurement": "number of EEFs", "setting": "[3]; 30 μM, 0–24 hpi or 0–48 hpi", "result": "decreased"}, {"measurement": "EEF size", "setting": "[3]; 30 μM, 0–24 hpi or 24–48 hpi", "result": "increased"}]}]}
